Where a SMILES comes first, the peptide text is derived from it. The star is where a group is joined. Myristoyl = CCCCCCCCCCCCCC(=O)*
What was measured:
[1] = cited from earlier work
[2] = tested on: Ca2+ currents in sensory neurons; settings: cited from earlier work
[3] = target: N-type voltage-gated calcium channel (CaV2.2) (rat (endogenous in spinal cord)) (UniProt Q02294); experiment: pull-down
[4] = i.c.v. dosing; previous studies; cited from earlier work
[5] = Rotarod performance test; assay type: in vivo, rat; settings: 20 μg/5 μL i.t.; cutoff 180 seconds; n = 5 to 6
[6] = Paw incision model of postoperative pain; assay type: in vivo, rat
Procedure, shortened: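 Male Sprague-Dawley rats received a plantar incision of the left hind paw under isoflurane. After 24 h of recovery, peptide or vehicle was given spinally. Thermal withdrawal latency (lift or lick; 30-s cutoff) and tactile withdrawal thresholds were measured every 15 min for the first hour, then every 30 min for 4 h.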

[7] = tested on: CaV2.2; experiment: Immunocytochemistry, confocal colocalization of CaV2.2 and CRMP2 in DRG; assay type: cell-based, rat; settings: 20 μM peptide
Procedure, shortened: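 DRG cultures were grown on poly-D-lysine coverslips in DMEM/F12 with 10% FBS, 5-FDU and uridine at 37°C, 5% CO2. Cells were exposed to vehicle or 20 μM peptide for 5 min, 20 min, 2 h or 48 h, then fixed (4% paraformaldehyde/4% sucrose, 20 min), permeabilized (0.1% Triton X-100) and blocked (3% BSA). Anti-CaV2.2 and anti-CRMP2 were applied overnight at 4°C. Confocal images were background-subtracted, and Pearson and Manders coefficients were computed from raw data.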

[8] = target: CRMP2 (Homo sapiens, UniProt Q16555); experiment: CRMP2 oligomerization, glutaraldehyde cross-linking and silver-stained SDS-PAGE; assay type: biochemical; settings: 20 μM peptide, 1 mM glutaraldehyde; n = 3
Procedure, shortened: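 Bacterially expressed recombinant CRMP2, purified by affinity, anion-exchange and size-exclusion chromatography. About 4.6 μM CRMP2 was preincubated in 100 mM HEPES pH 7.3, 50 mM NaCl, with or without 20 μM peptide, for 15 min at room temperature. Glutaraldehyde (0.1, 1 or 10 mM) was added for 30 min. The reaction was stopped with loading dye and heat, and oligomers were resolved by SDS-PAGE with silver staining.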

[9] = tested on: Na+ currents, catecholamine A differentiated cell line; settings: chronic application, 20 μM overnight; n = 5 to 8 cells
[10] = tested on: Ca2+ currents in sensory neurons; experiment: Whole-cell voltage clamp, Ca2+ currents in sensory neurons; assay type: cell-based, rat
[11] = tested on: small-diameter DRG neurons; experiment: Current clamp, excitability of small-diameter DRG neurons; assay type: cell-based, rat; settings: step of depolarizing current; n = 4 to 6 cells; P < 0.001
Procedure, shortened: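 Whole-cell current clamp of acutely dissociated small-diameter DRG neurons at ~23°C. Pipette solution (mM): 140 KCl, 10 NaCl, 1 MgCl2, 1 EGTA, 10 HEPES pH 7.2, 1 ATP-Mg. Cells were held at resting potential (−40 to −62 mV). A 1-s depolarizing current step was set to evoke 6–10 APs under control, and APs were counted before and after adding peptide to the bath. Signals were filtered at 5 kHz and […].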

[12] = tested on: CRMP2 phosphorylation; experiment: Western blot of phospho-CRMP2 in peptide-treated DRG; assay type: cell-based, rat; settings: 20 μM peptide, 2 hours, n = 3–6 wells
[13] = Carrageenan-induced thermal hypersensitivity; assay type: in vivo, rat; settings: 20 μg/5 μL i.t., 3 hours after carrageenan; tat-CBD3 at 90, 120, 210, 240, 300 minutes; myr-tat-CBD3 at 15, 60, 90, 120, 180 minutes; n = 5–6

Sequence of N-type voltage-gated calcium channel (CaV2.2) (rat (endogenous in spinal cord)) (Q02294 whole entry): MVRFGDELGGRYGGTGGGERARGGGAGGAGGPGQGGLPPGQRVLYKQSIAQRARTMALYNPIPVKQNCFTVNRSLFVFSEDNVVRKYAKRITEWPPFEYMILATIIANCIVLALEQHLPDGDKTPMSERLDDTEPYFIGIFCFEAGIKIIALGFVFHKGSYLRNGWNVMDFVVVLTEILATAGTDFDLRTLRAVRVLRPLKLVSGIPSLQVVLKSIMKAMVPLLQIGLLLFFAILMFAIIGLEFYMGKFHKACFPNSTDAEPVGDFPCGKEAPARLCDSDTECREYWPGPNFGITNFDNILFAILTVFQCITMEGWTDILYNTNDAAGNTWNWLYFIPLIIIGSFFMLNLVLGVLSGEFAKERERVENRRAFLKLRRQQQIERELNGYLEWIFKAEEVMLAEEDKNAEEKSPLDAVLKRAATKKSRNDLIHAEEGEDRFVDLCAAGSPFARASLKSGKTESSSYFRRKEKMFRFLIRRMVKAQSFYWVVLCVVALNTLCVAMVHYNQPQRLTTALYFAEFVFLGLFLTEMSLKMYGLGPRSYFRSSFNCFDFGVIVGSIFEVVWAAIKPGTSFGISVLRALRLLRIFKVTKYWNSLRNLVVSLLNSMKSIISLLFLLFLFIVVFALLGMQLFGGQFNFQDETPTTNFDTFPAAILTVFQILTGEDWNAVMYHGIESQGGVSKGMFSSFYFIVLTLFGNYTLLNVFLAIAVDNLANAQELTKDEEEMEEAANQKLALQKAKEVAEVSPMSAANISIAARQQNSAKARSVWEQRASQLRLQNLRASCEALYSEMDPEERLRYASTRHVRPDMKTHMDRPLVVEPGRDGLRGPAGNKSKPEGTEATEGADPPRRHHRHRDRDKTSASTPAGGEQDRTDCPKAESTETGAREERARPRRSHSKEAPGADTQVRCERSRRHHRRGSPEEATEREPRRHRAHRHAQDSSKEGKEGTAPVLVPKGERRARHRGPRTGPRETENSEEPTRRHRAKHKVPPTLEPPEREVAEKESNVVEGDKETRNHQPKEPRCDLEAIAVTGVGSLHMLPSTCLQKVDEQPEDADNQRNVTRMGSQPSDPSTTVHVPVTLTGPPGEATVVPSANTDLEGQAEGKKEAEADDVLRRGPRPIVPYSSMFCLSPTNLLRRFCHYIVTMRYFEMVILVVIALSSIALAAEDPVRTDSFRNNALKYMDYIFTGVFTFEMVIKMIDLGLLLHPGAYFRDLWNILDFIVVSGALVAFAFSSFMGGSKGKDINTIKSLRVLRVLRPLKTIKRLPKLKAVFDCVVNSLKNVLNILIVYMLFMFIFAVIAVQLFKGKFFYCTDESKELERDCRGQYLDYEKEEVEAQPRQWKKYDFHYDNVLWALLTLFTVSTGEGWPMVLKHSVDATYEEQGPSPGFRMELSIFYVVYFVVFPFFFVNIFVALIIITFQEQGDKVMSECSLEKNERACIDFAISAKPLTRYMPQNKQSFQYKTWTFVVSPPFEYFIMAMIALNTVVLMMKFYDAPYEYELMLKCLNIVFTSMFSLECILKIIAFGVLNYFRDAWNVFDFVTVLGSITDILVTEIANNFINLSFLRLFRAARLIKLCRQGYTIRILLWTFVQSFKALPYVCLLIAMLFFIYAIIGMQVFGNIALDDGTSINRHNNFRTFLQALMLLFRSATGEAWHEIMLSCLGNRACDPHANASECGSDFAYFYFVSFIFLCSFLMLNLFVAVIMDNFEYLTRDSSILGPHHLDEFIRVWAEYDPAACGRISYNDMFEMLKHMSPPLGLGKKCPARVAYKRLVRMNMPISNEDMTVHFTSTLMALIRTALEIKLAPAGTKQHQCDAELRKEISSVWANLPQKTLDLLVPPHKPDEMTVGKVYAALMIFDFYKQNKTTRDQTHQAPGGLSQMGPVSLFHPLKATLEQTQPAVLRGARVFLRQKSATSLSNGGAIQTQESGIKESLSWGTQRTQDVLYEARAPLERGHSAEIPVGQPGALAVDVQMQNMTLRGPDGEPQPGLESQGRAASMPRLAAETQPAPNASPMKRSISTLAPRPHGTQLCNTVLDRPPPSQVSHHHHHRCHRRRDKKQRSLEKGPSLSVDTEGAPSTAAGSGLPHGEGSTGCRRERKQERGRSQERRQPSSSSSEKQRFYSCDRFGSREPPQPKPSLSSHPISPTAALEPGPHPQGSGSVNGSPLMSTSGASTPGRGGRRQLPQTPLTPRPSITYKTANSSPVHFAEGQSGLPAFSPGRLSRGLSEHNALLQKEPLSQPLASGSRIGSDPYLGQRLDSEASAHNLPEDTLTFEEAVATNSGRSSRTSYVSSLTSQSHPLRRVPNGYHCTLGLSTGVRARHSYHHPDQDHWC

Q: With NCC1(CC(=O)O)CCCCC1 [gabapentin] as the molecule, how does the “peak effect, reversal of hypersensitivity” value ([1]; intrathecal, von Frey on incised paw, 60 minutes after injection) read?
A: Its value is ~ 19%.

Q: What about the “block of CaV2.2 currents after acute treatments” value [2] of the same molecule?
A: The value was “ineffective in blocking currents”.

Q: With myr-tat-CBD3 (peptide) as the molecule, how does the percent inhibition of CaV2.2-CRMP2 binding at 10 μM [3] read?
A: Its percent inhibition of CaV2.2-CRMP2 binding at 10 μM is > 81%.

Q: Which conditioned place preference [4] does the source give for CN1CC[C@]23c4c5ccc(O)c4O[C@H]2[C@@H](O)C=C[C@H]3[C@H]1C5 [morphine] here?
A: The conditioned place preference was “positive condition place preference”.

Q: For ω-conotoxin MVIIA, which “duration of reduced thermal hypersensitivity and mechanical allodynia” value ([1]; in vivo) is on record?
A: Its value is 2 to 4 h.

Q: And the “time of maximal effect” value ([1]; in vivo)?
A: Its value is 2 h.

Q: For CC(C)C[C@H](NC(=O)CNC(=O)[C@H](CCCNC(=N)N)NC(=O)[C@@H]1CCCN1C(=O)[C@@H](NC(=O)CNC(=O)[C@H](CCCNC(=N)N)NC(=O)[C@H](CC(C)C)NC(=O)[C@H](CCC(=O)O)NC(=O)[C@H](C)NC(=O)[C@H](CC(C)C)NC(=O)[C@H](CCCNC(=N)N)NC(=O)[C@H](CO)NC(=O)[C@H](CCCNC(=N)N)NC(=O)[C@H](C)NC(=O)[C@H](CCCNC(=N)N)NC(=O)[C@H](CCCNC(=N)N)NC(=O)[C@H](CCCNC(=N)N)NC(=O)[C@H](CCC(N)=O)NC(=O)[C@H](CCCNC(=N)N)NC(=O)[C@H](CCCNC(=N)N)NC(=O)[C@H](CCCCN)NC(=O)[C@H](CCCCN)NC(=O)[C@H](CCCNC(=N)N)NC(=O)CNC(=O)[C@@H](N)Cc1ccc(O)cc1)C(C)C)C(=O)O [tat-CBD3] (H-YGRKKRRQRRRARSRLAELRGVPRGL-OH), which “average time on rotarod over the course of 300 minutes” value [5] is on record?
A: Its value is 180 ± 0 s.

Q: Which “time for which maintenance of thermal and tactile hypersensitivity was blocked” value ([6]; 20 μg/5 μL i.t., 24 hours after incision, n = 5) does the source give for CCCCCCCCCCCCCC(=O)NCC(=O)N[C@@H](Cc1ccc(O)cc1)C(=O)NCC(=O)N[C@@H](CCCNC(=N)N)C(=O)N[C@@H](CCCCN)C(=O)N[C@@H](CCCCN)C(=O)N[C@@H](CCCNC(=N)N)C(=O)N[C@@H](CCCNC(=N)N)C(=O)N[C@@H](CCC(N)=O)C(=O)N[C@@H](CCCNC(=N)N)C(=O)N[C@@H](CCCNC(=N)N)C(=O)N[C@@H](CCCNC(=N)N)C(=O)N[C@@H](C)C(=O)N[C@@H](CCCNC(=N)N)C(=O)N[C@@H](CO)C(=O)N[C@@H](CCCNC(=N)N)C(=O)N[C@@H](CC(C)C)C(=O)N[C@@H](C)C(=O)N[C@@H](CCC(=O)O)C(=O)N[C@@H](CC(C)C)C(=O)N[C@@H](CCCNC(=N)N)C(=O)NCC(=O)N[C@H](C(=O)N1CCC[C@H]1C(=O)N[C@@H](CCCNC(=N)N)C(=O)NCC(=O)N[C@@H](CC(C)C)C(=O)O)C(C)C [myr-tat-CBD3] (Myristoyl-GYGRKKRRQRRRARSRLAELRGVPRGL-OH; C-terminus assumed) here?
A: Its value is “at least 4 hours”.

Q: What about the “withdrawal threshold (tactile)” value ([6]; at 5 hours after i.t. injection, 20 μg/5 μL) of the same molecule?
A: The value was ~ 11 g.

Q: What about the “duration of reversal of thermal hypersensitivity” value ([6]; spinal administration after surgery) of the same molecule?
A: Its value is ~ 4 hours.

Q: And the “Manders overlap coefficient (MOC), CaV2.2 with CRMP2” value [7]?
A: Its value is 0.65.

Q: And the “Pearson correlation coefficient (PCC), CaV2.2 with CRMP2” value [7]?
A: The value was 0.60.

Q: What about the “extent of CRMP2 dimer or tetramer” value [8] of the same molecule?
A: Its value is “does not alter”.

Q: What about the “effect on Na+ currents” value [9] of the same molecule?
A: Its value is “did not affect”.

Q: What about the “effect on Ca2+ currents, acute application” value ([10]; acute application (5–30 minutes), data not shown) of the same molecule?
A: The value was “unable to inhibit currents”.

Q: And the “inhibition of Ca2+ currents” value ([10]; chronic application (~24 hours), 20 μM overnight, n = 14 to 16 cells)?
A: The value was ~ 40%.

Q: What about the “activation of Ca2+ currents” value ([10]; chronic application, 20 μM, Boltzmann fits) of the same molecule?
A: Its value is “no changes”.

Q: And the “number of action potentials (APs)” value [11]?
A: The value was “significantly decreased”.

Q: What about the “expression of phosphorylated CRMP2 at sites 522, 509/514, 555” value [12] of the same molecule?
A: Its value is “no changes”.

Q: And the “carrageenan-induced thermal hypersensitivity vs vehicle” value [13]?
A: The value was “significantly attenuated”.
